Results on one compound are retold here after BindingDB's records for doi:10.1021/jm015578d (Sapienza University of Rome, 2002).

The target in this test is T1, Amine oxidase [flavin-containing] A (Bos taurus, UniProt P21398).
T1 sequence (P21398 whole entry): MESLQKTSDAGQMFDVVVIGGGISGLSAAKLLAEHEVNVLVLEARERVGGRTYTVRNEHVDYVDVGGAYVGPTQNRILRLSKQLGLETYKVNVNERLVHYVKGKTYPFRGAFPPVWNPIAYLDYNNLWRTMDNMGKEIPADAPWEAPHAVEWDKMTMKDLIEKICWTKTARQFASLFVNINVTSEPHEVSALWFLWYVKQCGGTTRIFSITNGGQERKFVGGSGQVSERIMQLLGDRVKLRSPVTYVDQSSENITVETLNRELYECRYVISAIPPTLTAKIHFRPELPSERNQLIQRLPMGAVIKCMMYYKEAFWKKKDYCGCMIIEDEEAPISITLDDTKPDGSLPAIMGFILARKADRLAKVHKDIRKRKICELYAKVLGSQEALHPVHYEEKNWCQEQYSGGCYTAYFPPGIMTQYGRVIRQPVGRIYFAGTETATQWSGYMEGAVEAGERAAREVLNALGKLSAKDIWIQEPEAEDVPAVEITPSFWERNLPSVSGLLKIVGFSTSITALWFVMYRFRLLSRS
Put plainly: Inhibition of bovine brain mitochondrial Monoamine oxidase A (MAO-A) compared to toloxatone. Put shortly:
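Bovine brain mitochondria were isolated by the Basford method. To isolate MAO-A, fractions were preincubated 30 min at 38 °C with 1 μM L-deprenyl. Inhibitors in DMSO were preincubated 30 min, then kynuramine substrate was added, with 30 min further incubation. Product was read fluorimetrically and Ki values derived.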

In general, Ki refers to a dissociation constant, usually derived from enzyme kinetics or from competition with a known ligand. Lower therefore signals higher affinity.

Compound `O=C1O[C@@H](CO)CN1n1cccc1` returned a Ki of 270 nM.
